pIC50: −log10 of the molar value.

The target of assay [1] is T1, Cholecystokinin receptor type A (Rattus norvegicus, UniProt P30551).
T1 sequence (P30551 whole entry): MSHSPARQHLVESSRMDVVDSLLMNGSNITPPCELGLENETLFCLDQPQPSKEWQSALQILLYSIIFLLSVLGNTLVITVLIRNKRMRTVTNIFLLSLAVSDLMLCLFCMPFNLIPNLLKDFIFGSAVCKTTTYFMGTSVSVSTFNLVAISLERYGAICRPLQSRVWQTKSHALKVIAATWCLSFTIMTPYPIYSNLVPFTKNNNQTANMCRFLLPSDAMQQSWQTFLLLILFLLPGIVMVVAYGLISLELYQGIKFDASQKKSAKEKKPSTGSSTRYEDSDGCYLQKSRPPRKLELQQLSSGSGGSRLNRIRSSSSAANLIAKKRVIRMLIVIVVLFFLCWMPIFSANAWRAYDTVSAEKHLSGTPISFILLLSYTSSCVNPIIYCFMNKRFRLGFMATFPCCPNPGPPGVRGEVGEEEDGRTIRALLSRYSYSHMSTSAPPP
Nature of the assay: Binding affinity towards Cholecystokinin type A receptor (CCK-A) receptor from rat pancreas using [125I]bolton Hunter CCK-8 as radioligand. Summed up:
(§1)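 IC50 = concentration giving half-maximal inhibition of specific [125I]Bolton Hunter CCK-8 binding, with CCK-B sites from mouse cerebral cortex and CCK-A sites from rat pancreas. Weaker compounds given as % inhibition at 10 μM. Values are geometric means of at least three separate experiments; statistical errors 15% of the mean.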

Assay [2] has as its target T2, Gastrin/cholecystokinin type B receptor (Mus musculus, UniProt P56481).
T2 sequence (P56481 whole entry): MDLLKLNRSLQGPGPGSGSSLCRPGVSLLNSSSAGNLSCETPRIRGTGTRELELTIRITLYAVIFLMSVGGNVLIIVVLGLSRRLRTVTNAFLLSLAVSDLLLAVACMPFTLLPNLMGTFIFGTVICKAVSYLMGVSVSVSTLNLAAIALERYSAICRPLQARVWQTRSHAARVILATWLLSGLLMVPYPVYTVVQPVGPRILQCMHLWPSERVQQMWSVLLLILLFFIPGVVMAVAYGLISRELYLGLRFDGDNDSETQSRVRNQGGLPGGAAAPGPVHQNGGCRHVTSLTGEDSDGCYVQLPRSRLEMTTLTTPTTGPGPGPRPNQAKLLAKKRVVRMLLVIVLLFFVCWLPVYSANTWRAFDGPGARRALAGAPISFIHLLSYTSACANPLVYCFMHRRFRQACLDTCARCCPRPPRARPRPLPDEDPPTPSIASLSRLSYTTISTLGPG
Put plainly: Binding affinity towards Cholecystokinin type B receptor (CCK-B) receptor in mouse cerebral cortex using [125I]bolton Hunter CCK-8 as radioligand. In kind it is tissue-based.

For assay [3], the target named is T3, Cholecystokinin receptor type A (Rattus norvegicus) (UniProt P30551).
T3 sequence (whole entry): T1 sequence (P30551 whole entry)
Put plainly: Binding affinity towards Cholecystokinin type A receptor (CCK-A) receptor from rat pancreas using [125I]bolton Hunter CCK-8 as radioligand at a concentration of 10 um. The gist of the method:
as §1

Assay [4] has as its target T4, Gastrin/cholecystokinin type B receptor (Mus musculus) (UniProt P56481).
T4 sequence (whole entry): T2 sequence (P56481 whole entry)
Nature of the assay: Binding affinity towards Cholecystokinin type B receptor (CCK-B) receptor in mouse cerebral cortex using [125I]bolton Hunter CCK-8 as radioligand at a concentration of 10 um. It counts as tissue-based. The gist of the method: as §1

Regarding `COc1cccc(N(CC(=O)N(C)c2ccccc2)C(=O)CNC(=O)Nc2cccc(C)c2)c1`, the negative-log IC50 (pIC50) in assay [1] was 6.85; in assay [2], 8.10.
In turn, `Cc1cccc(NC(=O)NNc2nc3ccccc3c(=O)n2-c2cccc(F)c2)c1` gave an inhibition in assay [3] of 26%. For the same compound, the negative-log IC50 (pIC50) in assay [2] was 6.04.
Take `Cc1cccc(NC(=O)NNc2nc3ccccc3c(=O)n2-c2cccnc2)c1`: the pIC50 in assay [1] was 4.90; in assay [2], 5.37.
`CCOC(=O)c1ccccc1NC(=O)NNc1nc2ccccc2c(=O)n1-c1cccc(OC(C)C)c1`: the inhibition in assay [3] turned out to be 22%. The compound further gave a negative logarithm of the IC50 (pIC50) in assay [2] of 5.12.
Take `CCOC(=O)c1cccc(NC(=O)NNc2nc3ccccc3c(=O)n2-c2cccc3ccccc23)c1`: the results for the inhibition in assay [3] and in assay [4] were 5% and 35%, respectively.
As to `Cc1cccc(NC(=O)NNc2nc3ccccc3c(=O)n2-c2ccccc2)c1`, the inhibition in assay [3] was 39%. Also, the negative-log IC50 (pIC50) in assay [2] is 5.97.
In the case of `CCOC(=O)c1cccc(NC(=O)NNc2nc3ccccc3c(=O)n2-c2cccc(OCC)c2)c1`, the negative logarithm of the IC50 (pIC50) in assay [1] is 5.92; in assay [2], 8.30.
As for `CCOC(=O)c1cccc(NC(=O)NNc2nc3ccccc3c(=O)n2-c2ccc(Cl)cc2)c1`, the inhibition in assay [3] amounted to 15%. This compound showed a pIC50 in assay [2] of 7.85.
Regarding `O=C(NNc1nc2ccccc2c(=O)n1-c1ccccc1)Nc1ccccc1`, the negative logarithm of the IC50 (pIC50) in assay [1] is 5.13; in assay [2], 5.91.
For the compound `CC(C)Oc1cccc(-n2c(NNC(=O)c3ccc(Br)cc3)nc3ccccc3c2=O)c1`, the negative logarithm of the IC50 (pIC50) in assay [1] was 5.25; in assay [2] it was 7.06.
The corresponding values for `CCOC(=O)c1cccc(NC(=O)NNc2nc3ccccc3c(=O)n2-c2cccc(Cl)c2Cl)c1` are 5.78 and 7.30.
The corresponding values for `COc1ccccc1NC(=O)NNc1nc2ccccc2c(=O)n1-c1cccc(OC(C)C)c1` are 5.38 and 8.00.
Regarding `CN(C)c1cccc(-n2c(CCc3c[nH]c4cc(Br)ccc34)nc3ccccc3c2=O)c1`, the pIC50 in assay [2] was 7.80.
In the case of `CCOC(=O)c1cccc(NC(=O)NNc2nc3ccccc3c(=O)n2-c2ccc(Cl)c(Cl)c2)c1`, the inhibition in assay [3] came to 16%. Further, the pIC50 in assay [2] was 8.62.
For the compound `CC(C)Oc1cccc(-n2c(CCc3c[nH]c4cc(Br)ccc34)nc3ccccc3c2=O)c1`, the negative-log IC50 (pIC50) in assay [2] was 8.03.
On to `CC(C)Oc1cccc(-n2c(NNC(=O)NC3CCCCC3)nc3ccccc3c2=O)c1`, for which the negative-log IC50 (pIC50) in assay [1] is 4.76; in assay [2], 6.97.
The corresponding values for `COc1cccc(NC(=O)NNc2nc3ccccc3c(=O)n2-c2cccc(OC(C)C)c2)c1` are 5.13 and 7.66.
The corresponding values for `CCOc1cccc(-n2c(NNC(=O)Nc3cccc(C#N)c3)nc3ccccc3c2=O)c1` are 5.35 and 8.24.
With `CCOC(=O)c1cccc(NC(=O)NNc2nc3ccccc3c(=O)n2-c2ccc(OC)c(OC)c2)c1`, the inhibition in assay [3] stood at 20%. In assay [2], this compound showed a pIC50 of 6.21.
In turn, `Cc1cccc(NC(=O)NNc2nc3ccccc3c(=O)n2-c2cccc3ccccc23)c1` showed an inhibition in assay [3] of 7%. Moreover, the pIC50 in assay [2] was 5.45.
Consider `COc1cccc(-n2c(NNC(=O)Nc3cccc(C)c3)nc3ccccc3c2=O)c1`, for which the pIC50 was 5.29 in assay [1] and 6.70 in assay [2].
The corresponding values for `Cc1cccc(NC(=O)NNc2nc3ccccc3c(=O)n2-c2cccc(Cl)c2Cl)c1` are 5.52 and 7.14.
The corresponding values for `CCOc1cccc(-n2c(NNC(=O)Nc3cccc(C)c3)nc3ccccc3c2=O)c1` are 5.59 and 7.35.
In the case of `CCOC(=O)c1cccc(NC(=O)NNc2nc3ccccc3c(=O)n2-c2ccc(OC)cc2)c1`, the inhibition in assay [3] worked out at 20%. Also, the negative logarithm of the IC50 (pIC50) in assay [2] was 6.23.
The corresponding values for `Cc1cccc(NC(=O)NNc2nc3ccccc3c(=O)n2-c2cccc(Cl)c2)c1` are 20% and 6.65.
As to `CC(C)Oc1cccc(-n2c(NNC(=O)Nc3cccc(Cl)c3)nc3ccccc3c2=O)c1`, the pIC50 in assay [1] was 5.62; in assay [2], 8.23.
The corresponding values for `CC(C)Oc1cccc(-n2c(NNC(=O)Nc3cccc(C(F)(F)F)c3)nc3ccccc3c2=O)c1` are 5.65 and 8.10.
For `COC(=O)c1cccc(NC(=O)N[C@@H]2N=C(c3ccccc3)c3ccccc3N(C)C2=O)c1`, in assay [2], the negative-log IC50 (pIC50) is 8.10.
Regarding `CCOC(=O)c1cccc(NC(=O)NNc2nc3ccccc3c(=O)n2-c2cccc(OC)c2)c1`, the negative logarithm of the IC50 (pIC50) was 5.63 in assay [1] and 7.82 in assay [2].
The corresponding values for `CC(C)Oc1cccc(-n2c(NNC(=O)Nc3ccc(C(F)(F)F)cc3)nc3ccccc3c2=O)c1` are 5.56 and 7.42.
The corresponding values for `CCOC(=O)c1cccc(NC(=O)NNc2nc3ccccc3c(=O)n2-c2cccc(Cl)c2)c1` are 5.30 and 7.48.
On the same counts, the results for `CC(C)Oc1cccc(-n2c(NNC(=O)Nc3cccc([N+](=O)[O-])c3)nc3ccccc3c2=O)c1` are 5.59 and 9.00.
As to `CCOC(=O)c1cccc(NC(=O)NNc2nc3ccccc3c(=O)n2-c2cccc(N(C)C)c2)c1`, the pIC50 is 5.58 in assay [1] and 8.30 in assay [2].
The corresponding values for `CC(C)Oc1cccc(-n2c(NNC(=O)Nc3cccc(C#N)c3)nc3ccccc3c2=O)c1` are 5.27 and 8.92.
The corresponding values for `Cc1cccc(NC(=O)NNc2nc3ccccc3c(=O)n2-c2cccc(N(C)C)c2)c1` are 5.31 and 7.20.
With `COc1ccc(-n2c(NNC(=O)Nc3cccc(C)c3)nc3ccccc3c2=O)cc1OC`, the inhibition in assay [3] was 34%. In assay [2], this compound had a pIC50 of 5.68.
In the case of `CCOC(=O)c1ccc(NC(=O)NNc2nc3ccccc3c(=O)n2-c2cccc(OC(C)C)c2)cc1`, the pIC50 was 5.50 in assay [1] and 7.24 in assay [2].
In the case of `Cc1cccc(NC(=O)NNc2nc3ccccc3c(=O)n2-c2ccc(Cl)c(Cl)c2)c1`, the inhibition in assay [3] came to 10%. Moreover, the pIC50 in assay [2] was 7.01.
`CCOC(=O)c1cccc(NC(=O)NNc2nc3ccccc3c(=O)n2-c2cccnc2)c1`: the values for the negative logarithm of the IC50 (pIC50) in assay [1] and in assay [2] were 4.95 and 6.50, respectively.
On the same counts, the results for `Cc1cccc(NC(=O)NNc2nc3ccccc3c(=O)n2-c2cccc(OC(C)C)c2)c1` are 5.19 and 7.96.
As to `Cc1cccc(NC(=O)NNc2nc3ccccc3c(=O)n2-c2ccc(Cl)cc2)c1`, in assay [3], the inhibition came to 10%. This compound also had a pIC50 in assay [2] of 5.93.
`CC(C)Oc1cccc(-n2c(NNC(=O)Nc3ccc(Cl)cc3)nc3ccccc3c2=O)c1`: the negative logarithm of the IC50 (pIC50) is 5.44 in assay [1] and 7.85 in assay [2].
`N#Cc1cccc(NC(=O)NNc2nc3ccccc3c(=O)n2-c2ccccc2)c1`: in assay [3], the inhibition amounted to 37%. Further, the pIC50 in assay [2] is 6.58.
On to `CC(C)Oc1cccc(-n2c(NNC(=O)Nc3ccccc3)nc3ccccc3c2=O)c1`, for which the pIC50 in assay [1] was 5.34; in assay [2], 7.82.
The corresponding values for `Cc1cccc(NC(=O)NNc2nc3ccccc3c(=O)n2-c2cccc(N)c2)c1` are 6.97 and 6.66.
Regarding `COc1cccc(N(CC(=O)N(C)c2ccccc2)C(=O)CNC(=O)Nc2cccc(C(=O)O)c2)c1`, the figures for the pIC50 in assay [1] and in assay [2] were 6.03 and 7.64, respectively.
On the same counts, the results for `CC(C)Oc1cccc(-n2c(NNC(=O)Nc3ccc(Br)cc3)nc3ccccc3c2=O)c1` are 5.46 and 7.85.
In the case of `CCOC(=O)c1cccc(NC(=O)NNc2nc3ccccc3c(=O)n2-c2cccc(F)c2)c1`, the inhibition in assay [3] was 30%. Further, the pIC50 in assay [2] is 7.59.
On to `CC(C)Oc1cccc(-n2c(NNC(=O)Nc3cccc(C(=O)O)c3)nc3ccccc3c2=O)c1`, for which the pIC50 is 5.09 in assay [1] and 7.54 in assay [2].
On the same counts, the results for `COc1ccc(NC(=O)NNc2nc3ccccc3c(=O)n2-c2cccc(OC(C)C)c2)cc1` are 4.81 and 7.60.
Turning to `CCOC(=O)c1cccc(NC(=O)NNc2nc3ccccc3c(=O)n2-c2cccc(OC(C)C)c2)c1`, the pIC50 is 5.46 in assay [1] and 8.82 in assay [2].
In assay [3], `CCOC(=O)c1cccc(NC(=O)NNc2nc3ccccc3c(=O)n2-c2ccccc2)c1` displayed an inhibition of 37%. The same compound showed a pIC50 in assay [2] of 6.82.

The values above are taken from ChEMBL document CHEMBL1131373, “Novel nonpeptide CCK-B antagonists: design and development of quinazolinone derivatives as potent, selective, and orally active CCK-B antagonists” (J Med Chem, 1998).
